Screens deposited in PubChem by Sanford-Burnham Center for Chemical Genomics.
Only some compounds are listed: those with a hit (about 1.5% of all), similar ones and a draw of the others.
APJ antagonist – blocks the human apelin receptor APJ. hit rate 0.32% among 330,000. P35414. CHO-K1 APJ beta-arrestin complementation, luminescence. inhibition, % at 20 µM;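 active = inhibition above about 40% at 20 µM, limit read from the data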;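 also: cells challenged with 10 nM apelin-13 agonist together with compound; plate controls were apelin-13 plus DMSO wells for no effect and DMSO wells lacking apelin-13 for full effect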
CXCR6 inh – inhibitors of human CXCR6 receptor; O00574; CHO-K1 PathHunter CXCR6 beta-arrestin, luminescence; inhibition, % at 20 µM; hit rate 0.36% among 360,000; in the data active = inhibition above about 34%, passing the limit was not always enough;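 also: antagonist mode with CXCL16 agonist at 10 nM final; 0% = 10 nM CXCL16 with DMSO and 100% = unstimulated wells without agonist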
APJ agonist – APJ receptor agonism | P35414 | CHO-K1 APJ PathHunter beta-arrestin, luminescence; 0% DMSO wells, 100% apelin | activation, % at 20 µM | hit rate 0.11% among 330,000 | AID 2520;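 active = activation more than six SD over the plate average, tested at 20 µM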;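 also: 0% = DMSO alone and 100% = apelin-13 at 10 nM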
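Material: engineered CHO-K1 APJ arrestin reporter cells; amount: 1000 CHO-K1 reporter cells seeded per well; incubation: compound stimulation 90 min at 25 °C, detection 60 min; signal: luminescent beta-gal fragment complementation, chemiluminescent substrate; read-out basis: APJ agonist activity; controls: DMSO-only wells as negative, 10 nM Apelin-13 as positive control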
EBI2 block – EBI2 (human) antagonism. P32249. EBI2 beta-arrestin recruitment, luminescence, 7a,25-OHC stimulated. inhibition, % at 5 µM. hit rate 0.81% among 360,000. AID 651636; in the data active = inhibition above about 38%;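 also: enzyme fragment complementation signal reports receptor beta-arrestin coupling in cells; 0% = agonist plus DMSO wells and 100% = wells without agonist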
CCR6 antagonist – antagonists of human CCR6 receptor. AID 493098. P51684. hit rate 0.49% among 340,000. inhibition, % at 20 µM. CHO-K1 CCR6 PathHunter beta-arrestin, luminescence, CCL20-stimulated;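 active = compounds whose inhibition of the agonist-driven luminescence signal at 20 µM reaches about 50%, limit read from the data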;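 also: cells stimulated with CCL20 at 14 nM final; plate controls were DMSO with CCL20 for no effect and DMSO without agonist for full effect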
Target sequence (P51684 whole entry, looked up): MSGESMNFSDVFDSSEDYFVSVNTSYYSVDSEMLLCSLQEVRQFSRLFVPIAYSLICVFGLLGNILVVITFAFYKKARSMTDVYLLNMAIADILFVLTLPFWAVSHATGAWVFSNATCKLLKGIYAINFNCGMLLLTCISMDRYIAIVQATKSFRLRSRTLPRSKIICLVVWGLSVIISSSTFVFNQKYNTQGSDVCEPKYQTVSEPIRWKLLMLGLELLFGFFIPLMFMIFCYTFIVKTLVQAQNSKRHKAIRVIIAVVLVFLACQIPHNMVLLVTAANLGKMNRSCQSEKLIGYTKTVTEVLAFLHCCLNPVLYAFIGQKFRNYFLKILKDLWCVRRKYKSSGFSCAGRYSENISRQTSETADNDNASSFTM
CXCR6 antag conf – confirmation of human CXCR6 receptor antagonists; shares compounds with CXCR6 inh; CHO-K1 CXCR6 PathHunter beta-arrestin, luminescence; inhibition, % at 20 µM; hit rate 65% among 700; AID 602409;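 active = mean inhibition over four retests above 40%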;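 also: receptor stimulated with 10 nM CXCL16 agonist; beta-galactosidase fragment complementation upon beta-arrestin recruitment to receptor; plate controls were CXCL16 plus DMSO for no effect and DMSO without CXCL16 for full effect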
* = called active by the depositor; . = no result shown.

SMILES	APJ antagonist	CXCR6 inh	APJ agonist	EBI2 block	CCR6 antagonist	CXCR6 antag conf
CC1(C)C[C@H](O)[C@]2(CO)CC[C@]3(C)C(=CCC4[C@@]5(C)CC[C@H](O)C(C)(C)C5CC[C@]43C)[C@@H]2C1 (stereo partly specified)	-12	1	-1	-21	-5	.
COc1ccc(N(C(=O)c2snc(C(N)=O)c2N)C(C(=O)NCC2CCCO2)c2ccc3ncccc3c2)cc1OC (stereo unspecified)	18	2	2	8	8	.
O=C(O)c1ccc(C(S(=O)(=O)c2ccccc2)S(=O)(=O)c2ccccc2)cc1	.	9	.	-7	.	.
COc1ccc(NC(=O)Cc2ccc(Cl)c(Cl)c2)cn1	-1	-4	-1	3	-10	.
CCCCN(CC)c1nc(-c2ccncc2)nc2ccccc12	-9	-4	-1	-6	6	.
CCCNC(=O)c1nnsc1S(=O)c1ccc(Cl)cc1 (stereo unspecified)	40	87*	-6	8	97*	99*
Cc1cccc(CS(=O)(=O)c2ncc(Cl)c(C(=O)NCc3ccccc3)n2)c1	16	57*	-3	30	48	64*
COc1ccc(-c2cc(=O)n(-c3ccc([N+](=O)[O-])cc3)[nH]2)cc1	29	41*	-5	1	38	14
COc1ccc(S(=O)(=O)Nc2nc3ccccc3s2)cc1OC	6	9	0	-1	1	.
COc1cc(/C=C/C(=O)O)ccc1O	4	-5	-2	-5	8	.
CCCOc1ccc(C(=O)NNC(=S)NC(=O)c2cc(-c3ccc(Cl)cc3)nc3ccccc23)cc1	30	45*	-8	14	43	37
CCn1nc(NC(C)=O)c2cc3ccc(C)cc3nc21	3	44*	0	2	-5	6
Cc1nn2c(NCc3ccccn3)cc(C(C)C)nc2c1-c1ccccc1	7	49*	-4	-16	52*	9
Cc1ccc(-c2cc(C(=O)NCCCn3ccnc3)c3ccccc3n2)s1	-15	72*	-2	-24	5	-9
COc1ccc(C(NC(C)=O)c2cc(Cl)c3cccnc3c2O)cc1 (stereo unspecified)	-4	7	-2	2	14	.
C=CCN(c1ccc(C(=O)NCCSc2ccccc2)cc1)S(C)(=O)=O	5	10	-4	-3	19	.
C/C(=N\NC(=O)C1COc2ccccc2O1)c1ccc(C)o1 (stereo unspecified)	-1	15	-7	1	19	.
Cc1cn([C@H]2C[C@H](O)[C@@H](CCC(=O)NCCc3ccc4ccccc4c3)O2)c(=O)[nH]c1=O	.	4	.	-1	.	.
COc1ccccc1C(=O)NCC(=O)NCCc1ccc(Cl)cc1	10	-5	-1	11	6	.
COc1ccc(-c2nn(C)c(=O)c3ccccc23)cc1NC(=O)Cn1nc(C)c2ccccc2c1=O	37	37*	-10	12	66*	47*
Cc1nc2nc(C)c(C)nc2nc1C	.	-5	.	-1	.	.
CC1(c2nnc(-c3ccc(F)cc3)o2)CC(c2ccc(Cl)cc2)=NO1 (stereo unspecified)	-5	3	-3	5	13	.
CCOC(=O)C1=C(c2ccccc2)NC(N)=NC1c1ccc(OCc2ccc(C(=O)OC)cc2)cc1 (stereo unspecified)	3	35*	-1	1	43	23
O=C(CSc1ccccn1)Nc1ccc(NC(=O)CSc2ccccn2)cc1	-9	87*	0	9	10	10
O=S(=O)(/C=C/C=C/S(=O)(=O)c1ccccc1)c1ccccc1	.	70*	.	54*	89*	67*
SMILES	APJ antagonist	CXCR6 inh	APJ agonist	EBI2 block	CCR6 antagonist	CXCR6 antag conf
Cn1cc(CNC(=O)C2CCCCC2)cn1	-18	43*	-6	1	2	7
COC(=O)c1ccc(/C=C(\C#N)C(=O)NC(C)c2ccccc2)cc1 (stereo unspecified)	12	40*	10	43	53*	55*
COc1ccc(C2CC(c3cccs3)=NN2C(=O)CSc2nc(=O)n3ccc(C)cc3n2)cc1 (stereo unspecified)	16	11	2	3	6	.
COc1ccccc1C(=O)O/N=C(\N)c1ccccc1Cl	-38	-6	3	-14	-9	.
COc1ccc(OCC(O)CNC(C)c2ccccc2)cc1 (stereo unspecified)	-6	-3	0	22	-3	.
CC(=NO)C1CCC2C3CCC4=CC(=NO)CCC4(C)C3C(O)CC12C (stereo unspecified)	.	44*	.	5	57*	57*
Cc1ccc2cccc(OCC(=O)Nc3ccc4c(c3)OCO4)c2n1	10	7	0	-2	1	.
CC(CCc1ccccc1)NC(=O)c1cccs1 (stereo unspecified)	10	-2	4	-6	-1	.
Cc1ccc2cccc(OC(=O)/C=C\c3ccccc3)c2n1	18	43*	0	3	27	39
CCOC(=O)c1c(C)[nH]c(C(=O)OCC(=O)Nc2cc(C)nn2-c2ccccc2)c1C	-18	2	-6	5	-4	.
O=C(Oc1c(Cl)cc(Cl)c2cccnc12)c1ccco1	2	45*	-2	27	.	70*
CCOc1cc(/C=C2\N=C(SCC)SC2=O)cc([N+](=O)[O-])c1OC(C)=O	36	45*	-12	10	55*	59*
CCSC1=N/C(=C\c2ccc(C(=O)O)cc2)C(=O)S1	19	4	-5	0	19	.
COC(=O)C[C@@H]1C[C@@H]2c3cc(NC(=O)Cc4ccncc4)ccc3O[C@@H]2[C@@H](CO)O1	.	-2	.	-2	.	.
Cc1nn(C)c(C(=O)NC(=S)Nc2ccccc2O)c1Cl	28	44*	-13	1	50*	32
CCC(C)[C@H](NC(=O)N1CCN(c2cccc(C(F)(F)F)c2)CC1)C(=O)OC (stereo partly specified)	25	51*	-1	-10	7	10
COc1cccc(-c2cnc(C(O)c3cc(C)c(OC)c(C)c3)[nH]2)c1 (stereo unspecified)	.	-1	.	-3	.	.
Cc1ccc(NC(=S)NNC(=S)Nc2ccc(C)cc2)cc1	.	13	.	28	34	.
CC(C)NC(=O)Nc1ccc2c(c1)C(=O)N([C@@H](C)CO)C[C@H](C)[C@H](CN(C)S(=O)(=O)c1ccccc1)OCCCC[C@H](C)O2	.	-7	.	5	.	.
CN(CC(=O)Nc1cc(S(=O)(=O)N2CCCC2)ccc1Cl)Cc1cccs1	-5	29*	-5	9	32	52*
Cc1c(N2C(=O)/C(=C\c3ccccc3O)SC2=S)c(=O)n(-c2ccccc2)n1C	3	26	-1	3	18	.
Cc1ccc(/C=C/C(=O)N2CC(C)CC(C)C2)o1 (stereo unspecified)	29	76*	-1	4	27	6
Cc1ccc(NC(=O)c2nc(S(=O)(=O)Cc3ccccc3)ncc2Cl)cc1	18	59*	0	34	80*	57*
CC1Nc2ncnc(N3CCOCC3)c2N(Cc2ccccc2)C1=O (stereo unspecified)	-32	8	-3	-1	0	.
CN(C)c1cccc2c(S(=O)(=O)NC(=O)[C@H]3O[C@@H](n4cnc5c(N)ncnc54)[C@H](O)[C@@H]3O)cccc12	.	-12	.	-8	.	.
Cc1ccccc1Cn1c(=O)n(-c2ccccc2)c(=O)c2ccc(C(=O)NCc3ccco3)cc21	6	6	-6	0	.	.
